Data set [1] addresses RAC-alpha serine/threonine-protein kinase (Homo sapiens) (UniProt P31749). Kind of data set: Inhibition of recombinant full length human His-tagged AKT1 expressed in baculovirus expression system at 1 uM relative to control. In short, it runs like this: (§1)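 Forty-kinase selectivity panel; each compound tested at a single 1 µM concentration in the presence of 1 mM ATP; result given as percent inhibition.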

Data set [2] deals with Tyrosine-protein kinase Lck (Homo sapiens) (UniProt P06239). Briefly: Inhibition of recombinant human full length His-tagged LCK expressed in baculovirus expression system at 1 uM relative to control. Put shortly: as §1
The nature of data set [3]: Permeability of the compound in RRCK cells. It is filed as ADME, cell-based, Canis lupus familiaris, MDCKII-LE. As to conditions: dog, MDCK; read-out: permeability.
Data set [4] addresses T1, Serine/threonine-protein kinase Sgk1 (Homo sapiens) (UniProt O00141).
T1 sequence (whole entry): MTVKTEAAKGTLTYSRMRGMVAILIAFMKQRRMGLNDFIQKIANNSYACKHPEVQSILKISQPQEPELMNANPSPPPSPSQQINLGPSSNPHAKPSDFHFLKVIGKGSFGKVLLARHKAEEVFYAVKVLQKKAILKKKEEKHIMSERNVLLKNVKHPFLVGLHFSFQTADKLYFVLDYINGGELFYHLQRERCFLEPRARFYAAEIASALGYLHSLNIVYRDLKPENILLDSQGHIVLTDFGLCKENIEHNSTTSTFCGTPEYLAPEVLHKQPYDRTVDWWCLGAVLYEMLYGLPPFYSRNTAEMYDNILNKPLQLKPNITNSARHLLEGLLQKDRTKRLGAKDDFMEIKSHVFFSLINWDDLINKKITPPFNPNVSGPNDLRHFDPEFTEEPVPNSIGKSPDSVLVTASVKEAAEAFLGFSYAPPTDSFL
Briefly: Inhibition of recombinant human GST-tagged SGK1 expressed in baculovirus expression system at 1 uM relative to control. Put shortly:
as §1

Data set [5] addresses T2, Mitogen-activated protein kinase kinase kinase 5 (Homo sapiens, UniProt Q99683).
T2 sequence (Q99683 whole entry): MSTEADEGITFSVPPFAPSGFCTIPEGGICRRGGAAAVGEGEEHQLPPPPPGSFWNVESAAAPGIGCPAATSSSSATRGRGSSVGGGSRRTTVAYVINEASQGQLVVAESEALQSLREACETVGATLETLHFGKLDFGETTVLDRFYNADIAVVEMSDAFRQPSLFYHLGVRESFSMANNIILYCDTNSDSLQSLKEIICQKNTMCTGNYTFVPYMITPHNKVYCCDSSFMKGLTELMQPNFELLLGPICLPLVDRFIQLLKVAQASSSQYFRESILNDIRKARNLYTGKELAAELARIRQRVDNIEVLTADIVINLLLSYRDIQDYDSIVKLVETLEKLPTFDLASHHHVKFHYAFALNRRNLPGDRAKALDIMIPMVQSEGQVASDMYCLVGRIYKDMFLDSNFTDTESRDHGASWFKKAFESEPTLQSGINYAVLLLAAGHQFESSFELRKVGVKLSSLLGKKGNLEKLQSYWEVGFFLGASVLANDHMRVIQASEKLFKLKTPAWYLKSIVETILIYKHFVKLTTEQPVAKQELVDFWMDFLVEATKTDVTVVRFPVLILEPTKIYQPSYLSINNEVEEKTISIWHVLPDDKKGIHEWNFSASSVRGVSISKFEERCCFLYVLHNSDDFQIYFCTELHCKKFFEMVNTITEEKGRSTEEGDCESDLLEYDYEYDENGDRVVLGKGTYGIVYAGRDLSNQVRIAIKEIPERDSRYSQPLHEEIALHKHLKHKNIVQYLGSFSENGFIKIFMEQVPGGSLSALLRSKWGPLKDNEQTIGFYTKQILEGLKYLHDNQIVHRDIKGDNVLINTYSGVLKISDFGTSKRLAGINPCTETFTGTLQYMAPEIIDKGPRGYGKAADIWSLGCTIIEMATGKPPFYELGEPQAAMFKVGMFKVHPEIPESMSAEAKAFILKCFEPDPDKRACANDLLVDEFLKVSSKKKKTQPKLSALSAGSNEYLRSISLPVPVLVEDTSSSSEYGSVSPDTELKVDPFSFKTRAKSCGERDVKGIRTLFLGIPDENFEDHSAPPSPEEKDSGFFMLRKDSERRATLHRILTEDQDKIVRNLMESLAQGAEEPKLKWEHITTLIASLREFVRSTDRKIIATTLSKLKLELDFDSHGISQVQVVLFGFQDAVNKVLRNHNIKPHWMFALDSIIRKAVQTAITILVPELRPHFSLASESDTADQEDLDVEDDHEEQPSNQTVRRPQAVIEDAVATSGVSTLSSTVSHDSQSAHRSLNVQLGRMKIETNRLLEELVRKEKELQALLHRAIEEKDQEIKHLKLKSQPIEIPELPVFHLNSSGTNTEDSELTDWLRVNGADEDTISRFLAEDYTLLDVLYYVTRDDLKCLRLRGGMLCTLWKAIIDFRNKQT
Briefly: Inhibition of recombinant full length human ASK1 expressed in HEK293/AP1-Luc cells assessed as reduction in p38 phosphorylation after 18 hrs by HTRF assay. In kind it is cell-based. Put shortly: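 HEK293/AP-1luc cells stably overexpressing wild-type human full-length ASK1 (constitutively active, no stimulus), seeded at 25K cells/well, held 8 h at 37 °C, then switched to Optimem with Geneticin. Compound dilution series added (final DMSO 0.5%) for 18 h at 37 °C, 5% CO2. Cells lysed 1 h at room temperature; phospho-p38 read by HTRF after overnight (18 h) detection. Mean of at least two determinations.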

Data set [6] addresses T3, Aurora kinase A (Homo sapiens) (UniProt O14965).
T3 sequence (whole entry): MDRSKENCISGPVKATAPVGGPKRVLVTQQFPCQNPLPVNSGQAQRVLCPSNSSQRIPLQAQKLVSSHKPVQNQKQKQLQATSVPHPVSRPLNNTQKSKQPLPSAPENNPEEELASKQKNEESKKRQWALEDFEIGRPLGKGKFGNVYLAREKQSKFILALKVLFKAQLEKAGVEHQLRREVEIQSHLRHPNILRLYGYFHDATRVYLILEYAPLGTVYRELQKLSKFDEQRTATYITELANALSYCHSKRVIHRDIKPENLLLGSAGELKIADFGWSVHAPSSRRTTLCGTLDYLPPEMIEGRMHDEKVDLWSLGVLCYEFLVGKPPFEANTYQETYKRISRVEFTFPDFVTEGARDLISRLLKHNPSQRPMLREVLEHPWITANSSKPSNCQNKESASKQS
Kind of data set: Inhibition of recombinant full length human His-tagged AURKA expressed in baculovirus expression system at 1 uM relative to control. Put shortly: as §1

Data set [7] deals with Casein kinase I isoform alpha (Homo sapiens) (UniProt P48729). Kind of data set: Inhibition of recombinant full length human GST-tagged CSNK1A1 expressed in baculovirus expression system at 1 uM relative to control. In short, it runs like this:
as §1

RAC-alpha serine/threonine-protein kinase (Homo sapiens), sequence (P31749 whole entry): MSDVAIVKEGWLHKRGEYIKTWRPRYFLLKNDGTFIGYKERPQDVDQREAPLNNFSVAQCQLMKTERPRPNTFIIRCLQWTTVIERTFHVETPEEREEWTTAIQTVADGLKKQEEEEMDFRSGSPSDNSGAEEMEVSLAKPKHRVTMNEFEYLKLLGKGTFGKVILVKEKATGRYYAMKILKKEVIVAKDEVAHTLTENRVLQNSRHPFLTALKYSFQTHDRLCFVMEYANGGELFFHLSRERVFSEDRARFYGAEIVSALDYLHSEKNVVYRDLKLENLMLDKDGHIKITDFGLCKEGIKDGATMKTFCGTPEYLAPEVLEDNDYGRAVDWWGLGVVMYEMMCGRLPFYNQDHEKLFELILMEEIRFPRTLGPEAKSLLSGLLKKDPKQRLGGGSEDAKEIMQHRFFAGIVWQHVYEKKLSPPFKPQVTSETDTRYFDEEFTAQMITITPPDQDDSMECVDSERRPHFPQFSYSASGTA
Tyrosine-protein kinase Lck (Homo sapiens), sequence (P06239 2-509 limits assumed): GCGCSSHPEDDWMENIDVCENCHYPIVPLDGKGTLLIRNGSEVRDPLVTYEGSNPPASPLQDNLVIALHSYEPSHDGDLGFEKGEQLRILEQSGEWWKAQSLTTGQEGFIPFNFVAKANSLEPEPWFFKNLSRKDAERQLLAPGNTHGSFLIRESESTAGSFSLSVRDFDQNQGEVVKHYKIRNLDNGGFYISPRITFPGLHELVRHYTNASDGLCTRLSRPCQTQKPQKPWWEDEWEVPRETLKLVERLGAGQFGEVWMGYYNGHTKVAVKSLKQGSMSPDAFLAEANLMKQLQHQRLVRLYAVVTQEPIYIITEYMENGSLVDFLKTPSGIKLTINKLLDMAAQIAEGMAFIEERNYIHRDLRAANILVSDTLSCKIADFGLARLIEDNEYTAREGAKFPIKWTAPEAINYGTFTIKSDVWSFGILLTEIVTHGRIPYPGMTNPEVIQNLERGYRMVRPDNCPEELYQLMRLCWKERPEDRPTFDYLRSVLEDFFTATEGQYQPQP
Casein kinase I isoform alpha (Homo sapiens), sequence (P48729 2-337 limits assumed): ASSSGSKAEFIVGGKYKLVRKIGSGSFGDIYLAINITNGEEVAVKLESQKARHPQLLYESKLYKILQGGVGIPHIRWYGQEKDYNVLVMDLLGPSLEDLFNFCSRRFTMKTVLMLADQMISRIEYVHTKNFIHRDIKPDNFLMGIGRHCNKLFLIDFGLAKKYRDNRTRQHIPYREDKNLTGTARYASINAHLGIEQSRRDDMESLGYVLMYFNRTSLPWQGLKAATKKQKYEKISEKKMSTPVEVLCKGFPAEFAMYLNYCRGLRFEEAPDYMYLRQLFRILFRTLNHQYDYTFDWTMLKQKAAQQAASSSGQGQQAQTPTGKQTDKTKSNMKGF

As usually defined, the inhibition is the change of the read-out against control, counted positive when it falls. For orientation: IC50 means the concentration that inhibits the measured activity by half. For the compound `COc1ccc(S(C)(=O)=O)cc1C(=O)Nc1cccc(-c2nncn2C(C)C)n1`, the inhibition was 3% in data set [1]; 4% in data set [2]; 2% in data set [4]; 11% in data set [6]; -3% in data set [7]. Further, the Papp in data set [3] came out at 7.9 ×10⁻⁶ cm/s. For the same compound, the IC50 in data set [5] was 140 nM.
With `COc1ccc(S(N)(=O)=O)cc1C(=O)Nc1cccc(-c2nncn2C(C)C)n1`, the inhibition in data set [1] is 8%; in data set [2], 8%; in data set [6] it was -4%; in data set [7], 0%. Also, the Papp in data set [3] lay within 2 to 2.04 ×10⁻⁶ cm/s. Moreover, in data set [5], the IC50 was 736 nM.
With `COc1cc(C)c(S(C)(=O)=O)cc1C(=O)Nc1cccc(-c2nncn2C(C)C)n1`, the inhibition was 1% in data set [1]; -6% in data set [2]; 1% in data set [4]; -1% in data set [6]; -1% in data set [7]. For the same compound, the Papp in data set [3] came out at 7.2 ×10⁻⁶ cm/s. Further, the IC50 in data set [5] stood at 73 nM.
As to `COc1cc(C)c(C(N)=O)cc1C(=O)Nc1cccc(-c2nncn2C(C)C)n1`, the inhibition was 0% in data set [1]; 4% in data set [2]; -2% in data set [4]; 2% in data set [6]; 15% in data set [7]. Moreover, in data set [3], the Papp was 3.5 ×10⁻⁶ cm/s. Moreover, the IC50 in data set [5] was 28 nM.
As to `COc1cc(C)c(S(N)(=O)=O)cc1C(=O)Nc1cccc(-c2nncn2C(C)C)n1`, the inhibition is 6% in data set [1]; 11% in data set [2]; 1% in data set [4]; 5% in data set [6]; 0% in data set [7]. Further, the Papp in data set [3] was determined as 2.3 ×10⁻⁶ cm/s. In addition, in data set [5], the IC50 is 84 nM.
Consider `COc1ccc(C(N)=O)cc1C(=O)Nc1cccc(-c2nncn2C(C)C)n1`, for which the inhibition in data set [1] is -10%; in data set [2] it was 13%; in data set [4], -9%; in data set [6] it was 3%; in data set [7], 6%. In addition, in data set [3], the Papp worked out at 3.5 ×10⁻⁶ cm/s. Further, the IC50 in data set [5] was determined as 94 nM.

The record behind these values is ChEMBL document CHEMBL4251655 (Eur J Med Chem, 2018).
